Measured values reported in ChEMBL document CHEMBL4513216, “Probing the Open Global Health Chemical Diversity Library for Multistage-Active Starting Points for Next-Generation Antimalarials” (ACS Infect Dis, 2020).

Assay: Toxicity liver stage against HepG2, at 10uM
Format: cell-based
Design: test concentration 10 uM, cell line HepG2-A16-CD81EGFP
Details: human, HepG2-A16-CD81EGFP cells; read-out: INHIBITION
Outline: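 Uninfected HepG2-A16-CD81EGFP cells, 3 × 10^3 per well, 1536-well, plated on prespotted compound at 10 μM final, parasite-free screening media added to match infected plates; puromycin 10 μM positive, DMSO 0.5% negative; run in parallel with 48 h PbLuc assay at 37 °C, 5% CO2; viability by CellTiter-Glo luminescence, normalized to controls.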

Structure (SMILES)	cytotoxicity at 10 µM
COc1ccc(NC(=O)Cn2nc(C)c(C)cc2=O)cc1Cl	-6.47%
CS(=O)(=O)CCC(=O)NC(Cc1ccccc1)C1CC1 (stereo unspecified)	11.4%
COCC1CC2(CCN(C(=O)c3ccc(OC)c(Cl)c3)CC2)CO1 (stereo unspecified)	15.4%
Cc1nc(CNC(=O)N2CCN(c3ccc(Cl)cn3)CC2)sc1C	3.92%
Cc1cccc(C2(O)CCN(Cc3ccccc3N3CCCC3)CC2)c1	10.6%
Cc1ccccc1CCC(=O)N1CCCC(c2cc(C(N)=O)[nH]n2)C1 (stereo unspecified)	-11.3%
CN(C)c1cc2c(nn1)CCN(C(=O)c1cc3ccccc3[nH]c1=O)C2	3.99%
Cc1nc(-c2ccccc2)n(CC(=O)NC2CCCC2)n1	-0.248%
COc1cc(-c2nc(C3CC3)nn2-c2ccnc(C)c2)nc(OC)n1	2.64%
CN(CCCc1cnn(C)c1)C(=O)Nc1cccc2[nH]nnc12	-3.98%
O=C(N[C@@H]1CN(Cc2cccc(F)c2)C[C@H]1O)c1cscn1	-4.66%
CNc1snc(C)c1C(=O)N1CCCC(n2nc(C)nc2C)C1 (stereo unspecified)	-7%
COc1ccc(CC(=O)N2CCCC(Cn3cc(CN)nn3)C2)cc1 (stereo unspecified)	7.22%
Clc1ccccc1OCCc1cc(C2CCNC2)n[nH]1 (stereo unspecified)	-32.9%
Fc1cnc(N2CCOCC3(CCCNC3)C2)nc1 (stereo unspecified)	-5.36%
CC(C)NC(=O)N1CCn2c(nnc2C2CCCN2)C1 (stereo unspecified)	-1.32%
Cc1ccc(F)c(OC2(C(=O)O)CCN(C(=O)N3CCCC3)CC2)c1	-3.94%
O=C(CC1CC1)N[C@@H]1CN(Cc2ccncc2)C[C@@H]2CCCO[C@@H]21	-7.96%
O=C(c1ccc(Cl)s1)N1CC(c2nc(-c3ccc[nH]c3=O)no2)C1	-1.26%
CC1(C2CCN(CC(N)=O)CC2)CN(Cc2ccccc2)C(=O)CO1 (stereo unspecified)	-19.9%
CCc1nc(C2CCCN(C(=O)NC3CC3)C2)no1 (stereo unspecified)	-15.3%
CCc1nccn1C1CCCN(C(=O)c2ccn(C)c(=O)c2)C1 (stereo unspecified)	17%
COCCn1ccc(=O)c(OCC(=O)Nc2cccc(C(C)=O)c2)c1C	4.31%

Structure (SMILES)	cytotoxicity at 10 µM
COc1ccc2c(CN3CCCN(Cc4ccncc4)CC3)n[nH]c2c1	-4.32%
COCCN1CCOCC12CCN(c1nccs1)CC2	-102%
CN(C)C1CCCN(C(=O)CCc2csc(N)n2)CC1 (stereo unspecified)	1.48%
Cc1cccc(CN2CCC3(CC2)CN(c2cnn(C)c2)C(=O)CO3)n1	3.94%
CC(C)c1nc(C2CCCN2CCc2ccncc2)no1 (stereo unspecified)	-10.8%
CCCC(NC(=O)c1cc(C2CC2)[nH]n1)c1nnc2ccccn12 (stereo unspecified)	0.11%
O=S(=O)(Cc1cc(-c2ccccc2)no1)CC1CCCO1 (stereo unspecified)	4.7%
CCOC1CC2(CCN(C(=O)Cc3ccccn3)CC2)C1	-90.9%
CN(CC1CCN(CCO)CC1)CC(O)c1ccc(F)cc1F (stereo unspecified)	-59.3%
Oc1cccc(CN2C[C@@H]3CC[C@H]2CN(Cc2ccc(F)cc2)C3)c1	-135%
O=C1[C@@H]2CCN(CC3CCOCC3)C[C@@H]2OCCN1c1ccccc1	-5.21%
c1cc(CN2CCCC2)cc(-n2ccnc2-c2ccncc2)c1	-1.37%
CC(=O)N(Cc1ncc(C(C)C)o1)C1CCN(Cc2cc(C)on2)C1 (stereo unspecified)	-6.78%
CCN1CC(O)CN(C(=O)c2cccc(C(F)(F)F)c2)CC1=O (stereo unspecified)	4.04%
Cc1cccc(CNC(C)c2ccc(OCC(=O)NC3CC3)cc2)c1 (stereo unspecified)	-10%
NCc1ccc(Oc2cccc(Cl)c2Cl)nc1	4.75%
CC(=O)N1CCC2(CC1)CN(CC1CC1)c1ccc(F)cc12	-113%
O=C(NCCCc1nc(=O)[nH][nH]1)Nc1ccc(Cl)cc1	-54.9%
CC(C)c1n[nH]c(C2CN(Cc3ncc[nH]3)CCO2)n1 (stereo unspecified)	1.95%
CCC(CC)c1cc(CNC(=O)N2CCCC(c3ncc[nH]3)C2)on1 (stereo unspecified)	-2.02%
CN(Cc1cc(Br)cn1C)C(=O)c1cscn1	-0.37%
Cc1nc(CN2CCCC(NCCc3ccccc3Cl)C2)no1 (stereo unspecified)	-11.8%
COc1cccc(C)c1C(=O)N1CCc2ncnc(NCCO)c2CC1	5.69%

Structure (SMILES)	cytotoxicity at 10 µM
Cc1cc(N)nc(SC2CCN(c3ccccc3F)C2=O)n1 (stereo unspecified)	-9.51%
Cc1cc(CN2C[C@H]3CCC[C@@]3(COCc3csc(C)n3)C2)no1	11.6%
CC(=O)N1CC[C@@H](N2CCN(C)CC2)[C@@H]1Cc1ccccc1	9.04%
c1cncc(-c2nc(C3CC3)ncc2-c2ccnc(N3CCCC3)n2)c1	-2.5%
Cc1cccc(-c2ccc(C(=O)NCCN(C)C3CC3)c(=O)[nH]2)c1	-6.81%
CN(C)C(=O)c1n[nH]c2c1CCN(Cc1nccs1)C2	-139%
c1csc(CN2CCc3nc(N4CCOCC4)nc(NC4CC4)c3C2)n1	0.0529%
CC(C)c1cc(NC(=O)Cn2cnc3ccccc3c2=O)[nH]n1	-168%
CC(C)(C)OC(=O)NCCNC(=O)c1cnc(-c2ccccc2)nc1	8.12%
CCc1ccc(C(=O)N2CCC(Nc3ccc(C)nn3)CC2)o1	-11%
Cc1nn(CC(=O)N2CCCN(c3cccnn3)CC2)c(C)c1Cl	-1.2%
COCc1c(C(=O)NC2CCCC2)nnn1-c1ccc(C)cc1	5.97%
O=C(COc1ccccc1C(F)(F)F)NCCNC(=O)c1ccccc1	-9.53%
CC(C)S(=O)(=O)NCC1CCCN(C(=O)c2ccc3c(c2)OCCO3)C1 (stereo unspecified)	-35.2%
Cc1ncsc1CCN(C)C(=O)CN1CCCCCC1=O	-7.67%
COCc1cncc2c1CCN(Cc1cccs1)C2	-0.95%
Cc1noc(C2(C)CCCN(C(=O)C(C)C)C2)n1 (stereo unspecified)	-3.97%
Cc1nc(N[C@H]2COC[C@@H]2N2CCCC2)c2cnn(C)c2n1	-1.42%
CCN(Cc1csc(C)n1)c1cccc(CO)c1	-6.55%
CC(NC(=O)NCc1ccc(Cl)s1)c1ccccn1 (stereo unspecified)	1.64%
Cc1ccc(-n2nc(C)cc2N)nn1	16%
CC(=O)NCc1nn(C)c2c1CN(Cc1ccsc1)C2	-144%
c1ccc(CNc2ccccc2N2CCCC2)nc1	10.9%

Structure (SMILES)	cytotoxicity at 10 µM
Cc1cnc(CNc2c(F)cccc2-n2cccn2)o1	15.6%
CN(C)CCN(C)C(=O)Cc1ccc2c(c1)OCCO2	-7.94%
CN(Cc1cccs1)C(=O)c1ccc(N2CCOCC2)c(F)c1	-5.56%
Cc1cc(NC(=O)C2CCN(c3nnc(C)c(C)c3C#N)CC2)no1	-4.11%
Cc1nc(N2CCCC2)nc2c1CCN(C(=O)CN(C)C)CC2	-5.73%
CNC(=O)c1ccc(C(=O)N2CCCC2c2c(C)nn(C)c2C)cn1 (stereo unspecified)	-12.8%
O=c1occ(CN2CCCCCC2)c(O)c1CN1CCOCC1	-8.2%
CCCNC(=O)C1CCCN(Cc2csc(C(C)(C)C)n2)C1 (stereo unspecified)	-3.14%
CNCC(=O)N1CCCC1c1nc(C(C)C)no1 (stereo unspecified)	0.983%
O=C(NCc1nncn1C1CCCCC1)C1CNCCO1 (stereo unspecified)	-2.08%
CS(=O)(=O)N1CCN(C(=O)CN2CCCc3c(F)cc(F)cc32)CC1	-1.52%
O=C(c1ccncc1)N1CCOC2(COCCN(c3cncnc3)C2)C1 (stereo unspecified)	8.58%
c1cncc(-c2nc3c(c(NCC4(c5ccncc5)CC4)n2)CCC3)c1	7.77%
CN1CCN(C(=O)[C@@H]2CC[C@@H]3[C@@H](CCN3c3ncccn3)O2)CC1	7.13%
N#CCCN(C(=O)CN1CCCC1C1CCCCC1)c1ccccc1 (stereo unspecified)	-12.1%
CCOC(=O)C1CCN(C(=O)CN2CCCC2c2ccsc2)CC1 (stereo unspecified)	-5.42%
COc1ccc(C(=O)CCc2nc(C3CC3)no2)cc1F	-2.89%
CC(C)[C@@H](C)NC1CCN(c2ccc(-n3ccnc3)cc2)CC1	0.487%
Cc1cc(=O)[nH]c(=O)n1-c1cccc(Cl)c1Cl	-3.57%
CS(=O)(=O)NCCC(=O)NC1CCc2nccn2C1 (stereo unspecified)	9.46%
Cc1ccc(CNCc2ccc(-n3nc(C)cc3C)nc2)cc1	-0.164%
CCNC(=O)[C@@H]1C[C@@H](N)CN1C(=O)C1(c2ccc(OC)cc2)CCCC1	3.95%
CNC(=O)[C@H]1C[C@H]2CN(C(=O)Nc3ccc(F)cc3)C[C@@H]1O2	3.28%

Structure (SMILES)	cytotoxicity at 10 µM
O=C1N(c2cncnc2)CCC12CCCN(Cc1ccccn1)C2 (stereo unspecified)	-9.35%
Cc1ccc(S(=O)(=O)N2C[C@H]3C[C@H](NC(=O)c4cc(C)no4)[C@H]3C2)cc1	-11.2%
CCc1ccc(CN2CCN(CCOC)[C@@H]3CS(=O)(=O)C[C@@H]32)cc1	-5.72%
CN(CC(=O)NS(=O)(=O)c1cccs1)Cc1ccccc1	-9.71%
Cc1csc(N2CCN(Cc3ccccn3)CC2C)n1 (stereo unspecified)	-8.84%
COc1cc(CN2C[C@H](OC)[C@]3(CCCO3)C2)ccc1F	-7.61%
CCCNC(c1cccnc1)c1ccc(F)c(C)c1 (stereo unspecified)	0.821%
Cc1c(C(=O)NCC2CCN(Cc3c[nH]cn3)C2)[nH]c2ccccc12 (stereo unspecified)	-9.8%
c1cn(-c2cnc(C3CCNCC3)cn2)cn1	-5.72%
O=C(NCCCO)Nc1cccc(I)c1	-6.1%
CCNC(=O)N1C[C@@H]2OCC(=O)N(CC3CC3)[C@@H]2C1	0.434%
COCCN(C)C[C@@H]1CN(c2cc(C)nc3ccccc23)C[C@@H]1CO	-1.92%
O=C(NCC1(O)CCC1)c1c(O)cc(Cl)cc1Cl	0.924%
Cc1cn2c(CN(C)C(=O)c3ncoc3C)c(C)nc2s1	-3.28%
Cc1cc(C(=O)N(C)C(C)CC(C)C)on1 (stereo unspecified)	-4.6%
Cc1nc(C2CCN(C(=O)c3ccc(=O)n(C)c3)CC2)c2sccn12	-5.38%
CN(C)c1ncnc2c1CCN(c1cc(C(F)(F)F)ncn1)CC2	9.55%
CS(=O)(=O)N1CCN(C(=O)c2cnn3c2OCCC3)CC1	-3.45%
O=S(=O)(c1cc(F)ccc1F)N1CCCC1c1ccco1 (stereo unspecified)	11.2%
